SMILES strings stand for the structures. Activity calls are given as the source filed them. The rule behind the calls is not given here. *1 amine or outer side, *2 acyl side, *3 side chain or, on linkers, in order; H or OH if unused. Where a SMILES comes first, the peptide text is derived from it. Bridges are numbered along the chain shown (N, C = ends). TBMB = c1c(C[*:1])cc(C[*:3])cc1C[*:2] A value given as a limit tells only on which side of the number the result lay.

Series [1] deals with Plasma. The experiment in a line: Anti-coagulating activity in factor 8-deficient human plasma assessed as increase in coagulation time at 10 uM by aPTT assay. The series is classed as functional. The method in brief: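 Clotting time measured on a coagulation analyzer using actin FS, 0.025 M CaCl2, FVIII-deficient human plasma and Owren's Veronal Buffer pH 7.35, run per the manufacturer's instructions. Peptide tested from zero (vehicle) up to 10 μM. Each point is the mean ± SD of triplicates.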

Series [2] concerns Rattus norvegicus. The series can be described thus: Antiinflammatory activity in Sprague-Dawley rat assessed as inhibition carrageenan-induced paw edema at 30 mg/kg, ip pretreated for 15 mins followed by carrageenan challenge measured at 1 hr post carrageenan challenge. The series is classed as functional. The method in brief: (§1)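 Male Sprague-Dawley rats received peptide IP (30, 10 or 3 mg/kg), or indomethacin IP at 5 mg/kg, 15 min before subplantar carrageenan. Paw volume was followed over time against a vehicle group.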
For orientation: In the carrageenan paw model, swelling and tenderness develop within hours.

Series [3] concerns Rattus norvegicus. The series can be described thus: Antiinflammatory activity in Sprague-Dawley rat assessed as inhibition carrageenan-induced paw edema at 30 mg/kg, ip pretreated for 15 mins followed by carrageenan challenge measured at 2 hrs post carrageenan challenge. The series is classed as functional. The method in brief:
as §1

Series [4] deals with Rattus norvegicus. The experiment in a line: Antiinflammatory activity in Sprague-Dawley rat assessed as inhibition carrageenan-induced paw edema at 30 mg/kg, ip pretreated for 15 mins followed by carrageenan challenge measured at 4 hrs post carrageenan challenge. The series is classed as functional. The method in brief: as §1
Series [5] deals with Rattus norvegicus. The series can be described thus: Antidiabetic activity in STZ-induced diabetic Brown-Norway rat model assessed as reduction in retinal vascular leakage at 100 ug/eye administered via ivt measured at 4 weeks post diabetes onset relative to control. Format: functional. An outline of the steps:
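Diabetes was induced with STZ in male Brown-Norway rats. Peptide was given intravitreally at 100 μg/eye. Retinal vascular permeability was read as FITC-BSA extravasation 4 weeks after diabetes onset and compared with vehicle-treated diabetic rats. A soluble VEGF-trap served as positive control.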

The subject of series [6] is Plasma. The experiment in a line: Stability in rat plasma at 50 uM incubated for 2 days by MALDI-TOF analysis. Format: ADME, cell-free. Particulars: 48 h. An outline of the steps:
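Qualitative stability test. 1 mM DMSO stock diluted into citrated rat plasma to 50 μM and held at 37 °C for up to 2 days. Aliquots at time points quenched in 1:1 acetonitrile/methanol and centrifuged. Supernatant mixed with 30 mM ammonium bicarbonate. Parent mass and protease metabolites detected by MALDI-TOF.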

A short description of series [7]: Aqueous solubility of the compound in buffer. The series is classed as physicochemical.
Series [8] has as its target Plasma kallikrein (Homo sapiens, UniProt P03952). The experiment in a line: Inhibition of human plasma kallikrein using fluorogenic H-Pro-Phe-Arg-AMC peptide as substrate preincubated for 15 mins followed by substrate addition measured by fluorescence-based assay. The settings on record: read-out: Ki(app).
Series [9] concerns the target Plasma kallikrein (Rattus norvegicus, UniProt P14272). The experiment in a line: Inhibition of recombinant Sprague-Dawley rat plasma kallikrein using fluorogenic H-Pro-Phe-Arg-AMC peptide as substrate preincubated for 15 mins followed by substrate addition measured by fluorescence-based assay. The settings on record: read-out: Ki(app).
The target of the next series is Kallikrein-6 (Homo sapiens, UniProt Q92876). The experiment in a line: Inhibition of recombinant human C-terminal His-tagged KLK6 isoform 1 (1 to 244 residues) expressed in HEK293 cells using fluorogenic Boc-QARAMC peptide as substrate by fluorescence based assay. An outline of the steps: (§2)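 Human serine proteases were assayed with substrates and conditions set by each supplier's recommendations. Peptides were first screened at 50 μM. Where inhibition was detected, Ki was determined from activity across peptide concentrations using a tight-binding rate equation.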

In another series the target is Prothrombin (Homo sapiens, UniProt P00734). The experiment in a line: Inhibition of recombinant human alpha thrombin using fluorogenic peptide as substrate by fluorescence based assay. The method in brief:
(§3)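 Panel of human serine proteases. Substrates and assay conditions followed each supplier's recommendations. Peptides were first screened at 50 μM. Where inhibition was detectable, hydrolytic activity was measured across a range of peptide concentrations. Ki was obtained by fitting to the tight-binding inhibitor rate equation.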

For a further series, the target named is T1, Cathepsin G (Homo sapiens, UniProt P08311).
T1 sequence (P08311 whole entry): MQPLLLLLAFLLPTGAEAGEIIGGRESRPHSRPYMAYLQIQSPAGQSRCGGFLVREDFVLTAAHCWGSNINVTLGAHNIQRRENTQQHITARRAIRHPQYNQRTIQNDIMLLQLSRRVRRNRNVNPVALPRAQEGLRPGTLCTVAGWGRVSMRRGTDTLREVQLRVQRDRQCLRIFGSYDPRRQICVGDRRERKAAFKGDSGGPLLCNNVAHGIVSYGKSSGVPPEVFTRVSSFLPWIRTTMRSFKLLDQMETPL
The series can be described thus: Inhibition of recombinant human Cathepsin-G. The method in brief:
as §3

A further series deals with Coagulation factor X (Homo sapiens, UniProt P00742). The experiment in a line: Inhibition of recombinant human C-terminal 10His-tagged factor Xa (24 to 488 residues) expressed in baculovirus derived insect sf21 cells using fluorogenic Mca-RPKPVE-Nval-WRK(Dnp)-NH2 peptide as substrate by fluorescence based assay. The method in brief: as §2
Series [10] deals with T2, Complement C1s subcomponent (Homo sapiens, UniProt P09871).
T2 sequence (P09871 whole entry): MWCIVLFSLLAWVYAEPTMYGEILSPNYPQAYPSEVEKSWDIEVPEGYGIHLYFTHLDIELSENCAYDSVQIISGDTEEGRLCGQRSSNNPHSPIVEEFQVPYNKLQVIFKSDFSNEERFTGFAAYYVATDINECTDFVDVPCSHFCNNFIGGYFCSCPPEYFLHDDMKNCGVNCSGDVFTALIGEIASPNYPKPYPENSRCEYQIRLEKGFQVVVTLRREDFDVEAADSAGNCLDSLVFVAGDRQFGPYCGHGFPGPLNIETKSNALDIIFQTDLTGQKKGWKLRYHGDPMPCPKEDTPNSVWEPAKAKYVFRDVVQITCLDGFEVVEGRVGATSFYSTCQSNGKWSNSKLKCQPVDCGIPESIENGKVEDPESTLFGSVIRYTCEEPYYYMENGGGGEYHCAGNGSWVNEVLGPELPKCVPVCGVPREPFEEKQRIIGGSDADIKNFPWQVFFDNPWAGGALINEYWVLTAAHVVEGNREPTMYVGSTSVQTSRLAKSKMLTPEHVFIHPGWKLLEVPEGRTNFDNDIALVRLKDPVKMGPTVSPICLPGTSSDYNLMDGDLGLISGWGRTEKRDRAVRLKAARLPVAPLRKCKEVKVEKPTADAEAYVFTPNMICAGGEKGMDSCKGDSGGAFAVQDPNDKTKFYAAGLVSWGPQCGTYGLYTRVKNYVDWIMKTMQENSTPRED
The series can be described thus: Inhibition of recombinant human C-terminal 6His-tagged complement component C1s (1 to 688 residues) expressed in mouse NS0 cells using fluorogenic Z-Lys-SBzl peptide as substrate after 5 mins by fluorescence based assay. The method in brief:
as §2

For a further series, the species on record is Oryctolagus cuniculus. The series can be described thus: Inhibition of plasma kallikrein in rabbit plasma using HMWK as substrate assessed as suppression of kaolin-activated protein induced bradykinin release at 2 uM preincubated for 15 mins followed by substrate addition measured after 15 min by ELISA. For orientation: An ELISA detects its analyte on a solid surface through an enzyme-linked reagent.

Series [11] relates to Rattus norvegicus. The series can be described thus: Antiinflammatory activity in Sprague-Dawley rat carrageenan-induced paw edema model assessed as inhibition of paw edema AUC (0 to 2 hrs) at 10 to 30 mg/kg, ip pretreated for 15 mins followed by carrageenan challenge. The series is classed as functional, organism-based. The method in brief: as §1
The test system of the next series is Mus musculus. The series can be described thus: Antidiabetic activity in STZ-induced diabetic C57BL/6J mouse model assessed as reduction in retinal vascular permeability at 100 ug administered 4 times via ivt measured at 8 weeks post diabetes onset relative to control. The series is classed as functional. An outline of the steps: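 Diabetes was induced with STZ in male C57BL/6J mice. Peptide was given as repeated intravitreal injections (4 × 100 μg). Retinal permeability was read as FITC-BSA extravasation 8 weeks after diabetes onset and compared with vehicle-treated diabetic mice. The anti-VEGFR2 antibody DC101 (6.2 μg/eye, single dose) served as positive control.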

Series [12] deals with Rattus norvegicus. The experiment in a line: Antiinflammatory activity in ip dosed Sprague-Dawley rat carrageenan-induced paw edema model assessed as inhibition of edema pretreated for 15 mins followed by carrageenan challenge measured up to 6 hrs. Format: functional, organism-based. An outline of the steps:
as §1

With `CC(=O)N[C@H]1CSCc2cc3cc(c2)CSC[C@H](NC(=O)[C@H](CCCCNC(=N)N)NC(=O)[C@H](Cc2ccc(O)cc2)NC(=O)[C@@H]2CCN2C(=O)[C@H](Cc2ccccc2)NC(=O)[C@H](CO)NC1=O)C(=O)N[C@@H](C)CN[C@@H](Cc1cnc[nH]1)C(=O)N[C@@H](CCC(N)=O)C(=O)N[C@@H](CC(=O)O)C(=O)N[C@@H](CC(C)C)C(=O)N[C@H](C(=O)O)CSC3`, in the series on Plasma [1], the Activity came out at 15%. Besides, the inhibition in vivo (commonly the relative decrease from the control value, in per cent) at 30 mg/kg was 90% with Rattus norvegicus [2], 52% in the series with Rattus norvegicus [3] and 32% with Rattus norvegicus [4]. For the same compound, the “inhibition (INH)” value in the series on Rattus norvegicus [5] was found to be 30%.

As to `CC(C)C[C@@H]1NC(=O)[C@@H]2CCCN2C(=O)[C@H](C)NC(=O)[C@H](CC(=O)O)NC(=O)[C@H](Cc2c[nH]c3ccccc23)NC(=O)[C@@H]2CCCN2C(=O)[C@@H]2CSCc3cc(cc(c3)CSC[C@@H](C(=O)N[C@@H](C)C(=O)O)NC1=O)CSC[C@H](NC(=O)[C@H](C)N)C(=O)N[C@@H](CC(N)=O)C(=O)N[C@@H]([C@@H](C)O)C(=O)N[C@@H](Cc1c[nH]c3ccccc13)C(=O)N[C@@H](CC(N)=O)C(=O)N1CCC[C@H]1C(=O)N[C@@H](Cc1c[nH]c3ccccc13)C(=O)N2` (H-ACNTWNPWCPWDAPLCA-OH; linker 2-9-16 via TBMB), the Stability result in the series on Plasma [6] was “Unstable”. Also, the solubility entry in [7] was “Insoluble”. Also, the Ki at Plasma kallikrein [8] was found to be 0.0023 µM; on Plasma kallikrein [9], 0.0004 µM.

Regarding `CC(=O)N[C@H]1CSCc2cc3cc(c2)CSC[C@@H](NC(=O)[C@H](CCCCNC(=N)N)NC(=O)[C@H](Cc2ccc(O)cc2)NC(=O)C2CCN2C(=O)[C@H](Cc2ccccc2)NC(=O)[C@H](CO)NC1=O)C(=O)N[C@@H](C)CN[C@@H](Cc1cnc[nH]1)C(=O)N[C@@H](CCC(N)=O)C(=O)N[C@@H](CC(=O)O)C(=O)N[C@@H](CC(C)C)C(=O)N[C@H](C(=O)O)CSC3` (stereo partly drawn), the Ki (on Kallikrein-6; at Prothrombin; at Cathepsin G; at Coagulation factor X; in series [10]) was more than 50 µM throughout. The inhibition entry in the series listed under Oryctolagus cuniculus and in the series with Mus musculus was “inactive” in each case. Further, in the series on Rattus norvegicus [11], the inhibition result is “Active”. The inhibition result in the series on Rattus norvegicus [12] is “Dose-dependent effect”.

The values above are taken from ChEMBL document CHEMBL4033799, “Stable and Long-Lasting, Novel Bicyclic Peptide Plasma Kallikrein Inhibitors for the Treatment of Diabetic Macular Edema” (J Med Chem, 2018).
